Measurements from ChEMBL document CHEMBL3272319, “Alkyl streptozotocin analogues with improved biological activities” (J Med Chem, 1976).

Tests used:
[1] = system: Mus musculus; assay: Toxicity in ICR mouse allografted with mouse S180A assessed as mortality at 50 mg/kg, ip qd for 5 days; assay type: organism-based; design: dose 50 mg/kg, route intraperitoneal; settings: in vivo, 120 h
How it was run: (§1)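 Ascites Sarcoma 180 (1 × 10^7 cells) implanted into ICR mice, six per group; compound in saline ip once daily days 1-5; sacrifice on day 7; total packed cell volume (ascites volume × PCV) compared with controls as T/C %; mortality recorded.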

[2] = Antitumor activity against mouse S180A allografted in ICR mouse assessed as tumor growth at 50 mg/kg, ip qd for 5 days measured on day 7 relative to control; assay type: functional; settings: route intraperitoneal
How it was run: (§2)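 Ascites Sarcoma 180 (1 × 10^7 cells) implanted into ICR mice, six animals per group. Five daily ip injections in saline (days 1–5). Sacrificed day 7. T/C % computed from total packed cell volume (ascites volume × PCV) vs controls. Grades: 100-66 = -, 65-41 = +, 40-11 = ++, 10-0 = +++.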

[3] = system: Mus musculus; assay: Toxicity in ICR mouse allografted with mouse EAC assessed as mortality at 125 mg/kg, ip qd for 5 days; assay type: organism-based; design: dose 125 mg/kg, route intraperitoneal; settings: in vivo, 120 h
How it was run: (§3)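 Ehrlich ascites carcinoma (1 × 10^7 cells) implanted into ICR mice, six per group; compound ip daily for 5 days; mice sacrificed day 7; tumour burden as total packed cell volume (ascites volume × PCV), T/C % vs controls; mortality recorded.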

[4] = system: Ehrlich; assay: Antitumor activity against mouse EAC allografted in ICR mouse assessed as tumor growth at 125 mg/kg, ip qd for 5 days measured on day 7 relative to control; assay type: functional; settings: route intraperitoneal
How it was run: (§4)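 Ehrlich ascites carcinoma (1 × 10^7 cells) implanted into ICR mice, six per group. Drug in saline ip, qd days 1–5. Mice killed day 7. Total packed cell volume = ascites volume × % packed cell volume; T/C % = TPCV treated/control × 100. Activity graded from T/C.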

[5] = system: Rattus norvegicus; assay: Diabetogenic activity in iv dosed Wistar rat assessed as increase in blood sugar level administered as single dose by glucose oxidase method; assay type: ADME, organism-based; settings: in vivo
How it was run: (§5)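 Male Wistar rats, about 200 g, five per group, fasted 16 h. Single iv dose into the femoral vein in physiological saline, equimolar across compounds. Caudal-vein blood sampled at set times over 24 h. Sugar measured by glucose oxidase.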

[6] = system: Enterococcus faecalis; assay: Antibacterial activity against Streptococcus faecalis ATCC 10541 assessed as growth inhibition after 18 hrs by broth dilution method; assay type: functional; settings: ATCC 10541, 18 h
How it was run: (§6)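 Twofold serial dilutions in heart infusion broth. Inoculum was a 24-h heart infusion broth culture diluted 100-fold in physiological saline. Tubes incubated 30 °C for 18 h; the table footnote gives 32 °C for 24 h. MIC in µg/ml is the lowest level giving complete growth inhibition.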

[7] = system: Salmonella typhi; assay: Antibacterial activity against Salmonella typhi IFM 3020 assessed as growth inhibition after 18 hrs by broth dilution method; assay type: functional, Salmonella enterica subsp. enterica serovar Typhi; settings: Salmonella enterica, IFM 3020, 18 h
How it was run: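 Twofold serial dilutions in heart infusion broth; inoculum from 24 h heart infusion broth culture diluted 100-fold in physiological saline; tubes incubated 30 °C for 18 h; MIC (µg/ml) = lowest level giving complete growth inhibition.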

[8] = system: Mus musculus; assay: Toxicity in BDF1 mouse allografted with mouse L1210 cells assessed as mortality at 50 mg/kg, ip qd for 5 days; assay type: organism-based; design: dose 50 mg/kg, route intraperitoneal; settings: in vivo, 120 h
How it was run: (§7)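 L1210 (1 × 10^5 cells) implanted into BDF1 mice, six per group; compound in saline ip once daily days 1-5; effect read as % increase in life span, ILS = [(treated life span/control life span) − 1] × 100.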

[9] = system: Klebsiella pneumoniae; assay: Antibacterial activity against Klebsiella pneumoniae ATCC 10031 assessed as growth inhibition after 18 hrs by broth dilution method; assay type: functional; settings: ATCC 10031, 18 h; how it was run: as §6
[10] = system: Mus musculus; assay: (§8) Acute toxicity in ip dosed JCL-ICR mouse assessed as animal death; assay type: organism-based; settings: in vivo
How it was run: (§9)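 Groups of ten female JCL-ICR mice given single ip dose in physiological saline; deaths followed over 7 days; LD50 (and LD10) derived by Litchfield–Wilcoxon method.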

[11] = as §8; assay type: organism-based; settings: JCL-ICR, in vivo; how it was run: as §9
[12] = system: Escherichia coli; assay: Antibacterial activity against Escherichia coli NIHJ JC-2 assessed as growth inhibition after 18 hrs by broth dilution method; assay type: functional; settings: NIHJ JC-2, 18 h; how it was run: as §6
[13] = Antitumor activity against mouse S180A allografted in ICR mouse assessed as tumor growth at 25 mg/kg, ip qd for 5 days measured on day 7 relative to control; assay type: functional; settings: route intraperitoneal; how it was run: as §2
[14] = system: Bacillus subtilis; assay: Antibacterial activity against Bacillus subtilis ATCC 6633 assessed as growth inhibition after 18 hrs by broth dilution method; assay type: functional; settings: ATCC 6633, 18 h; how it was run: as §6
[15] = system: Mus musculus; assay: Ratio of compound LD10 to streptozotocin LD10 for JCL-ICR mouse; assay type: ADME, organism-based; settings: in vivo
[16] = system: Proteus vulgaris; assay: Antibacterial activity against Proteus vulgaris AHU 1469 assessed as growth inhibition after 18 hrs by broth dilution method; assay type: functional; settings: AHU 1469, 18 h; how it was run: as §6
[17] = system: Pseudomonas fluorescens; assay: Antibacterial activity against Pseudomonas fluorescens NIHJ B-254 assessed as growth inhibition after 18 hrs by broth dilution method; assay type: functional; settings: NIHJ B-254, 18 h; how it was run: as §6
[18] = system: Micrococcus luteus; assay: Antibacterial activity against Sarcina lutea ATCC 9341 assessed as growth inhibition after 18 hrs by broth dilution method; assay type: functional; settings: ATCC 9341, 18 h; how it was run: as §6
[19] = system: Rattus norvegicus; assay: Diabetogenic activity in Wistar rat assessed as increase in blood sugar level at 68 mg/kg, iv administered as single dose by glucose oxidase method; assay type: ADME, organism-based; design: dose 68 mg/kg, route intravenous; settings: in vivo; how it was run: as §5
[20] = system: Staphylococcus aureus; assay: Antibacterial activity against Staphylococcus aureus FDA 209P JC-1 assessed as growth inhibition after 18 hrs by broth dilution method; assay type: functional; settings: FDA 209P JC-1, 18 h; how it was run: as §6
[21] = system: Mus musculus; assay: Toxicity in ICR mouse allografted with mouse EAC assessed as mortality at 150 mg/kg, ip qd for 5 days; assay type: organism-based; design: dose 150 mg/kg, route intraperitoneal; settings: in vivo, 120 h; how it was run: as §3
[22] = system: L1210; assay: Antitumor activity against mouse L1210 cells allografted in BDF1 mouse assessed as increase in host lifespan at 50 mg/kg, ip qd for 5 days relative to control; assay type: functional; settings: 120 h, route intraperitoneal; how it was run: as §7
[23] = system: Ehrlich; assay: Antitumor activity against mouse EAC allografted in ICR mouse assessed as tumor growth at 150 mg/kg, ip qd for 5 days measured on day 7 relative to control; assay type: functional; settings: route intraperitoneal; how it was run: as §4
[24] = system: Mus musculus; assay: Toxicity in ICR mouse allografted with mouse S180A assessed as mortality at 25 mg/kg, ip qd for 5 days; assay type: organism-based; design: dose 25 mg/kg, route intraperitoneal; settings: in vivo, 120 h; how it was run: as §1
[25] = system: Shigella sonnei; assay: Antibacterial activity against Shigella sonnei assessed as growth inhibition after 18 hrs by broth dilution method; assay type: functional; how it was run: as §6
[26] = Ratio of compound LD50 to streptozotocin LD50 for JCL-ICR mouse; assay type: ADME, organism-based; settings: in vivo
[27] = system: L1210; assay: Antitumor activity against mouse L1210 cells allografted in BDF1 mouse assessed as increase in host lifespan at 100 mg/kg, ip qd for 5 days relative to control; assay type: functional; settings: 120 h, route intraperitoneal; how it was run: as §7
[28] = system: Mus musculus; assay: Toxicity in BDF1 mouse allografted with mouse L1210 cells assessed as mortality at 100 mg/kg, ip qd for 5 days; assay type: organism-based; design: dose 100 mg/kg, route intraperitoneal; settings: in vivo, 120 h; how it was run: as §7
[29] = system: Rattus norvegicus; assay: Diabetogenic activity in Wistar rat assessed as increase in blood sugar level at 71.4 mg/kg, iv administered as single dose by glucose oxidase method; assay type: ADME, organism-based; design: dose 71.4 mg/kg, route intravenous; settings: in vivo; how it was run: as §5

Row | SMILES | Activity [1] | T/C [2] [%] | Activity [3] | T/C [4] [%] | Activity [5] | Activity [8] | LD10 [10] [mg/kg] | LD50 [11] [mg/kg] | T/C [13] [%] | Ratio [15] | ILS at 50 mg/kg [22] [%] | Activity [24] | selectivity ratio [26] | also measured
1 | CCCN(N=O)C(=O)N[C@H]1[C@@H](OC)O[C@H](CO)[C@@H](O)[C@@H]1O | Non-toxic | 55 | Non-toxic | 61 | Non-toxic | – | – | – | – | – | – | – | – | –
2 | CO[C@H]1O[C@H](CO)[C@@H](O)[C@H](O)[C@H]1NC(=O)N(C)N=O | – | – | – | – | – | Non-toxic | 1380 | 1930 | 37 | 2 | 35 | Non-toxic | 2 | MIC [6]: > 1000 µg/mL; MIC [7]: > 1000 µg/mL; MIC [9]: > 1000 µg/mL; MIC [12]: > 1000 µg/mL; MIC [14]: > 1000 µg/mL; MIC [16]: > 1000 µg/mL; MIC [17]: > 1000 µg/mL; MIC [18]: > 1000 µg/mL; Activity [19]: Non-toxic; MIC [20]: > 1000 µg/mL; Activity [21]: Non-toxic; T/C [23]: 16%; MIC [25]: > 1000 µg/mL
3 | CCCO[C@H]1O[C@H](CO)[C@@H](O)[C@H](O)[C@H]1NC(=O)N(C)N=O | – | – | Non-toxic | 37 | Non-toxic | Non-toxic | 1020 | 1470 | 32 | 2 | 29 | Non-toxic | 2 | –
4 | CCO[C@H]1O[C@H](CO)[C@@H](O)[C@H](O)[C@H]1NC(=O)N(CC)N=O | Non-toxic | 63 | Non-toxic | 60 | Non-toxic | – | – | – | – | – | – | – | – | ILS at 100 mg/kg [27]: 14%; Activity [28]: Non-toxic
5 | CCCCO[C@@H]1O[C@H](CO)[C@@H](O)[C@H](O)[C@H]1NC(=O)N(C)N=O | – | – | – | – | Non-toxic | Non-toxic | 1100 | 1580 | 40 | 2 | 33 | Non-toxic | 2 | Activity [21]: Non-toxic; T/C [23]: 4%
6 | CCCCO[C@H]1O[C@H](CO)[C@@H](O)[C@H](O)[C@H]1NC(=O)N(C)N=O | Non-toxic | 20 | – | – | Non-toxic | Non-toxic | 1200 | 2000 | – | 2 | 30 | – | 2 | Activity [21]: Non-toxic; T/C [23]: 16%
7 | CCCN(N=O)C(=O)N[C@H]1[C@H](OC)O[C@H](CO)[C@@H](O)[C@@H]1O | Non-toxic | 69 | Non-toxic | 72 | Non-toxic | – | – | – | – | – | – | – | – | ILS at 100 mg/kg [27]: 7%; Activity [28]: Non-toxic
8 | CCO[C@@H]1O[C@H](CO)[C@@H](O)[C@H](O)[C@H]1NC(=O)N(C)N=O | – | – | – | – | – | – | 1550 | 2050 | 37 | 2 | – | Non-toxic | 2 | MIC [6]: > 1000 µg/mL; MIC [7]: > 1000 µg/mL; MIC [9]: > 1000 µg/mL; MIC [12]: > 1000 µg/mL; MIC [14]: > 1000 µg/mL; MIC [16]: > 1000 µg/mL; MIC [17]: > 1000 µg/mL; MIC [18]: > 1000 µg/mL; MIC [20]: > 1000 µg/mL; Activity [29]: Non-toxic; MIC [25]: > 1000 µg/mL
9 | CCCCN(N=O)C(=O)N[C@H]1[C@H](OC)O[C@H](CO)[C@@H](O)[C@@H]1O | Non-toxic | 54 | Non-toxic | 52 | Non-toxic | Non-toxic | – | – | – | – | 12 | – | – | –
10 | CCCCO[C@H]1O[C@H](CO)[C@@H](O)[C@H](O)[C@H]1NC(=O)N(CCCC)N=O | Non-toxic | 80 | Non-toxic | 53 | Non-toxic | – | 410 | 660 | – | 2 | – | – | 2 | –
11 | CCO[C@@H]1O[C@H](CO)[C@@H](O)[C@H](O)[C@H]1NC(=O)N(CC)N=O | Non-toxic | 59 | – | – | Non-toxic | – | – | – | – | – | – | – | – | ILS at 100 mg/kg [27]: 10%; Activity [28]: Non-toxic
